Our source for the MIC and LD50 values is ChEMBL document CHEMBL1150811, “New modified eremophilanes from the roots of Psacalium radulifolium” (J Nat Prod, 2001).

In brackets after ≈: the same amount, converted by molar mass. Bounds are passed on as bounds.

The subject of one data set is Staphylococcus aureus. As to the kind of experiment: Antimicrobial activity against Staphylococcus aureus ATCC 6358.
The subject of another data set is Pseudomonas aeruginosa. The data set can be described thus: Antimicrobial activity against Pseudomonas aeruginosa ATCC 27853. Type of data set: functional. The essentials: (§1)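 Agar dilution: each natural product suspended in 10% DMSO and added at various concentrations to melted agar in Petri dishes; plates incubated 24 h at 37 °C; gentamicin and nystatin as reference standards; run in duplicate.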

Another data set relates to Artemia salina. The data set can be described thus: Toxicity against Artemia salina. The settings on record: in vivo. Type of data set: organism-based.
A further data set concerns Proteus mirabilis. The data set can be described thus: Antimicrobial activity against Proteus mirabilis ATCC 12453. Type of data set: functional. The essentials:
as §1

For another data set, the system named is Candida albicans. As to the kind of experiment: Antimicrobial activity against Candida albicans ATCC 10231. Type of data set: functional. An outline of the steps:
as §1

In the next data set the test system is Escherichia coli. The data set can be described thus: Antimicrobial activity against Escherichia coli ATCC 8937. Type of data set: functional. The essentials: as §1

As for `Cc1coc2c(O)c3c(c(C)c12)[C@@H](C)CCC3` [CACALOL], the MIC with Staphylococcus aureus was 12 µg/mL (≈ 52.1 µM); against Pseudomonas aeruginosa it was more than 400 µg/mL; against Proteus mirabilis, 12 µg/mL (≈ 52.1 µM); against Candida albicans, 12 µg/mL (≈ 52.1 µM); in the data set on Escherichia coli, 25 µg/mL (≈ 109 µM). The LD50 with Artemia salina turned out to be 12 ppm.

For the molecule `Cc1coc2c(O)c3c(c(Cc4oc5c(O)c6c(c(C)c5c4C)[C@@H](C)CCC6)c12)[C@@H](C)CCC3` [ADENOSTIN A], the MIC was 50 µg/mL (≈ 109 µM) in the data set on Staphylococcus aureus, more than 400 µg/mL in the data set with Pseudomonas aeruginosa, more than 400 µg/mL against Candida albicans and more than 400 µg/mL in the data set on Escherichia coli. Besides, in the data set with Artemia salina, the LD50 turned out to be 230 ppm.

As to `CC(=O)O[C@@H]1c2c(C)coc2C(=O)C2=CCC[C@H](C)[C@]21C` [DECOMPOSTIN], the MIC against Staphylococcus aureus, in the data set with Pseudomonas aeruginosa, in the data set with Proteus mirabilis, against Candida albicans and against Escherichia coli was more than 400 µg/mL each time. Besides, in the data set with Artemia salina, the LD50 is recorded as more than 1000 ppm.

In the case of `COc1c2c(c(C)c3c(C)coc13)[C@@H](C)CC=C2`, the minimum inhibitory concentration (MIC) with Staphylococcus aureus is 400 µg/mL (≈ 1650 µM); in the data set with Pseudomonas aeruginosa, more than 400 µg/mL; in the data set with Proteus mirabilis, more than 400 µg/mL; in the data set with Candida albicans, more than 400 µg/mL; in the data set with Escherichia coli it was more than 400 µg/mL. For the same molecule, in the data set on Artemia salina, the LD50 is listed as more than 1000 ppm.

Take `Cc1coc2c1C(C)(O)C1=C(CCC[C@@H]1C)C2=O` (mixture of isomers) [cacalone/epi-cacalone]: the MIC in the data set on Staphylococcus aureus was 250 µg/mL; in the data set on Pseudomonas aeruginosa it was more than 1000 µg/mL; against Proteus mirabilis it was more than 1000 µg/mL; in the data set with Candida albicans, more than 1000 µg/mL; against Escherichia coli it was more than 1000 µg/mL. In the data set on Artemia salina, this molecule had an LD50 of 269 ppm.

`C[C@H]1CCCc2c(O)c(O)c3c(c21)COC(=O)C3(C)O` (mixture of isomers): the minimal inhibitory concentration (MIC) with Staphylococcus aureus is 200 µg/mL; in the data set with Pseudomonas aeruginosa, more than 400 µg/mL; against Candida albicans it was more than 400 µg/mL; against Escherichia coli, more than 400 µg/mL. Further, in the data set on Artemia salina, the LD50 came out at 230 ppm.

`C/C=C\C(=O)O[C@@H]1c2c(C)coc2C(=O)C2=CCC[C@H](C)[C@]21C` [NEOADENOSTYLONE]: the MIC in the data set on Staphylococcus aureus, in the data set with Pseudomonas aeruginosa, in the data set on Candida albicans and against Escherichia coli was more than 400 µg/mL each time. In the data set with Artemia salina, the LD50 is given as 21.7 ppm.

With `COc1c2c(c(C)c3c1OC(=O)[C@@]3(C)O)[C@@H](C)CCC2` [RADULIFOLIN B], the MIC in the data set on Staphylococcus aureus is 100 µg/mL (≈ 362 µM); in the data set on Pseudomonas aeruginosa, more than 400 µg/mL; against Candida albicans it was more than 400 µg/mL; against Escherichia coli it was more than 400 µg/mL. Also, in the data set on Artemia salina, the LD50 was determined as 52.5 ppm.

Usually MIC stands for the least concentration at which growth counts as inhibited. Read a low MIC as greater potency.
